Laboratory results reported in paper PMC12827892 (Acta Pharmaceutica Sinica. B, 2025).
Where two headings read alike, the source gives them in different places.

Legend:
OTUB1 = OTUB1 (Homo sapiens, UniProt Q96FW1); experiment: DUB enzymatic assay; format: biochemical; details: 10 μmol/L
OC43 = format: cell-based, HCoV-OC43; details: Huh7 hepatocytes, 0.1 MOI
[1] = test system: expression levels of ACE2; format: cell-based; details: mouse airway organoids
USP7 = USP7 (Homo sapiens, UniProt Q93009); experiment: DUB enzymatic assay; format: biochemical; details: 10 μmol/L
Sequence of USP7 (Q93009 whole entry, species assumed): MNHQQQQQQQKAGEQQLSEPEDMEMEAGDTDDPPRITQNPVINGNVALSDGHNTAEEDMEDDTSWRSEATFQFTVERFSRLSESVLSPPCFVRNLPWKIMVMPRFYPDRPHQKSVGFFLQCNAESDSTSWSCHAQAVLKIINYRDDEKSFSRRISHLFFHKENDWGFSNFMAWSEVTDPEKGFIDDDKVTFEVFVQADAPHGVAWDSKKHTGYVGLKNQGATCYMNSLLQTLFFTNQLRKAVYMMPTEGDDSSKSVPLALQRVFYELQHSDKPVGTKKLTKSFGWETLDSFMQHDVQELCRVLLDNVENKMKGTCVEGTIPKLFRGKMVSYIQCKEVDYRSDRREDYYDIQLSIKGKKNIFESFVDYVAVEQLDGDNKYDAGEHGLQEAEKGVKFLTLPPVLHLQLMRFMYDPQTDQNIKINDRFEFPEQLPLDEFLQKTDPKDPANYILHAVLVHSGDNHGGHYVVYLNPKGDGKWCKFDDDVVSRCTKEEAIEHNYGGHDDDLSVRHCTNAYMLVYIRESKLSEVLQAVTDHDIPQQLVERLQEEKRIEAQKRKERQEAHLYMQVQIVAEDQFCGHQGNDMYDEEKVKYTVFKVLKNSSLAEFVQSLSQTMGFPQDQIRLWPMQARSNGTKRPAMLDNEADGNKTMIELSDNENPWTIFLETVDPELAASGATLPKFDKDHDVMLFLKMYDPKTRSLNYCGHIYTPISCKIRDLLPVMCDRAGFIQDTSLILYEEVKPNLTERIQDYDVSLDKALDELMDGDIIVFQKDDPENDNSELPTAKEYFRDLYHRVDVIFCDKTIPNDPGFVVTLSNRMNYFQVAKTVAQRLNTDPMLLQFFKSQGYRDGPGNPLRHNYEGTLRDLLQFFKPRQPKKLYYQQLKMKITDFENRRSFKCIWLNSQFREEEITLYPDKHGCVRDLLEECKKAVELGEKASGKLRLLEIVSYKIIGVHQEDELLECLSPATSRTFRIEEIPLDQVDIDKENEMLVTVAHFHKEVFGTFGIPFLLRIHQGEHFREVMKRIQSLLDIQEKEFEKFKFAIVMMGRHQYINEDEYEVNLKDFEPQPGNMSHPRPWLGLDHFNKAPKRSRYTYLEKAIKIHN

[2] = Stability in mouse liver microsomes; format: in vitro ADME; details: compared to 2
USP14 = USP14 (Homo sapiens, UniProt P54578); experiment: DUB enzymatic assay; format: biochemical; details: 10 μmol/L
Sequence of USP14 (P54578 whole entry, species assumed): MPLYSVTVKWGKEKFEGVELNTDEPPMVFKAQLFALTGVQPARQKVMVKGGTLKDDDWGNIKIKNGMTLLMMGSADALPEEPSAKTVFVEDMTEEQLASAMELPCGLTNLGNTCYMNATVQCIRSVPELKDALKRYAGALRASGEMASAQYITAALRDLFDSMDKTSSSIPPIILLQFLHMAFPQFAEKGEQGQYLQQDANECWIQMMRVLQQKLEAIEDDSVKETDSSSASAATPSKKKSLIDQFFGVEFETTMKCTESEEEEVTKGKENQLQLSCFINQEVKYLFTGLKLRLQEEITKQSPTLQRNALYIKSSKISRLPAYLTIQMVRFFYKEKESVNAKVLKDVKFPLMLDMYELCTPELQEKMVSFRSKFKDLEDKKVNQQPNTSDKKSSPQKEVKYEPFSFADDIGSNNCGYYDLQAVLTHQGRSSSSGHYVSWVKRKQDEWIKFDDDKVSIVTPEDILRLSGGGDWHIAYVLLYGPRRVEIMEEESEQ

USP8 = molecular target: T1, USP8 (Homo sapiens, UniProt P40818); experiment: DUB enzymatic assay; format: biochemical; details: 10 μmol/L
T1 sequence (P40818 1-1118): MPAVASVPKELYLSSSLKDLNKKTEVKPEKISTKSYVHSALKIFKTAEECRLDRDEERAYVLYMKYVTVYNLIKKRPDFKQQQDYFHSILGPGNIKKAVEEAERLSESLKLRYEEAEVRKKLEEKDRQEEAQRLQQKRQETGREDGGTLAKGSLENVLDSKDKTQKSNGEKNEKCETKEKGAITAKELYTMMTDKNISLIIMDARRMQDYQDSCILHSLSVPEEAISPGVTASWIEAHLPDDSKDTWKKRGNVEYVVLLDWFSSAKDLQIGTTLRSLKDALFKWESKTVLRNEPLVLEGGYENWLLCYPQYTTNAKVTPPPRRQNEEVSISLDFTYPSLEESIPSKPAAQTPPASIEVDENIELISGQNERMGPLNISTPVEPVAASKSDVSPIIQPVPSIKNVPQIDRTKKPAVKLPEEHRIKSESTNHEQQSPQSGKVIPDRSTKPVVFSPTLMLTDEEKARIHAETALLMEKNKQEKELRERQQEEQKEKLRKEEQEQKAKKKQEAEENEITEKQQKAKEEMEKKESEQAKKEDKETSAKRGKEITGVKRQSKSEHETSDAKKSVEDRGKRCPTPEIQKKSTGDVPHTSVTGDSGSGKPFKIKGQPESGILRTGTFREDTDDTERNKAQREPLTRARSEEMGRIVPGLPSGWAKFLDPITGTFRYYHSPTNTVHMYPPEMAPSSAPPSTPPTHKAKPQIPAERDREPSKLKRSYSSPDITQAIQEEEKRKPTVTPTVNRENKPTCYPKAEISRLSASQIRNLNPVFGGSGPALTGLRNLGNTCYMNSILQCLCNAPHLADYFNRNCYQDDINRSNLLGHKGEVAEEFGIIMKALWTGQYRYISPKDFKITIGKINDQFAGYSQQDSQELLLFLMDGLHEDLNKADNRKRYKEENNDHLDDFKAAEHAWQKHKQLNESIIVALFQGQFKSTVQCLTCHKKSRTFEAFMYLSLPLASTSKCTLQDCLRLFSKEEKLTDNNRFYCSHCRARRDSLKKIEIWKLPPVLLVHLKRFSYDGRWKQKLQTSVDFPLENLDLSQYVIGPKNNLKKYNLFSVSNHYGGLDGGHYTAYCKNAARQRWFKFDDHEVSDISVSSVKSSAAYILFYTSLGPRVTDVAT

UCHL1 = molecular target: T2, UCHL1 (Homo sapiens, UniProt P09936); experiment: DUB enzymatic assay; format: biochemical; details: 10 μmol/L
T2 sequence (P09936 1-223): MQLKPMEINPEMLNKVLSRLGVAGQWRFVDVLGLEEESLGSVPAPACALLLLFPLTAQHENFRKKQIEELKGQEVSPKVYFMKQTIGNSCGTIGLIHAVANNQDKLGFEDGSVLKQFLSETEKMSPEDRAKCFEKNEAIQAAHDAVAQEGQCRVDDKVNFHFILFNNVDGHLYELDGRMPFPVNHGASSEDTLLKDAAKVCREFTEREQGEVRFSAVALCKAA

OTULIN = OTULIN (Homo sapiens, UniProt Q96BN8); experiment: DUB enzymatic assay; format: biochemical; details: 10 μmol/L
Sequence of OTULIN (Q96BN8 whole entry, species assumed): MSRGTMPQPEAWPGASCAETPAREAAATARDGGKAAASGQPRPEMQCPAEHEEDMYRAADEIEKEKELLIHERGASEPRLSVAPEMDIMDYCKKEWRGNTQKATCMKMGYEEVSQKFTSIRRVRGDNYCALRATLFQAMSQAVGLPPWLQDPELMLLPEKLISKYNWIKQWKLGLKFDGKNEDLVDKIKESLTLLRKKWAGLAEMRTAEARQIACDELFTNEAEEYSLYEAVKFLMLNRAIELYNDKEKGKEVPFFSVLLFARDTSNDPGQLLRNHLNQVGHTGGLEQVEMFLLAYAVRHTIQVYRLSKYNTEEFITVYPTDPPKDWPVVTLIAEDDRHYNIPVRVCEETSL

SARS-CoV-2 Nsp3^179−1329 = SARS-CoV-2 Nsp3^179−1329 (Severe acute respiratory syndrome coronavirus 2, UniProt P0DTD1); experiment: Nsp3 DUB activity, Rho-110 cleavage assay; format: biochemical
SARS-CoV-2 [3] = format: in vivo, K18-hACE2 transgenic mice; details: ip, BID; for Weight loss in infected mice: five days; for SARS-CoV-2 viral loads in the lungs: Day 6, RT-PCR and IHC
Nsp3179-1329 proteins = Nsp3179-1329 proteins (Severe acute respiratory syndrome coronavirus 2, UniProt P0DTD1); set-up: species or system SARS-CoV-2; details: incubation with compound, SEC
[4] = test system: phosphorylation levels of RIPK1 Ser166; format: cell-based; details: mouse airway organoids
229E = format: cell-based, HCoV-229E
[5] = Pharmacokinetic studies in mice; format: in vivo, male ICR mice
Procedure, shortened: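 Test compound was formulated in 10% (v/v) dimethylacetamide and 10% (w/v) Solutol HS 15 in normal saline. It was given to male ICR mice by tail-vein iv (1 mpk) or ip (10 mpk). Plasma from centrifuged whole blood was diluted in acetonitrile with internal standard. Brain was taken into PBS/acetonitrile (1:8) with internal standard and homogenised (30 Hz, 10 min). Samples were centrifuged (4 °C, 14,000 rpm, 10 min) and analysed by LC-MS/MS.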

SARS-CoV-2 [6] = format: cell-based; details: 4 μmol/L
cytokine secretion = format: cell-based, mouse; details: single agent
[7] = test system: panel of over 300 wild-type human kinases; experiment: KINOMEscan kinase selectivity profile; format: binding; details: 1 μmol/L
SARS-CoV-2 [8] = experiment: SARS-CoV-2 replication in hACE2-HeLa cells; format: cell-based; details: 10 μmol/L

Sequence of OTUB1 (Q96FW1 whole entry, species assumed): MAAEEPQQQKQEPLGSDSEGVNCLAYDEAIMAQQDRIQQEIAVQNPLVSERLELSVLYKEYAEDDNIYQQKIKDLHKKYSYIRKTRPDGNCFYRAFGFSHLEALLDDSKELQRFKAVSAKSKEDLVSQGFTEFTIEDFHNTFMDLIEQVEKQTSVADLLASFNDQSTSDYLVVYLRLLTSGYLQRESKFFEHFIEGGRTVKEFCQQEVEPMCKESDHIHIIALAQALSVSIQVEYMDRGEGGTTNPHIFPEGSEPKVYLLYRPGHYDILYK

In the case of `C[C@H](c1cccc2ccccc12)N1CCC(C(=O)NCc2cccc(-c3cn(Cc4nnc5c(F)cccn45)nn3)c2)CC1` [SHY1643, (R)-N-(3-(1-((8-Fluoro-[1,2,4]triazolo[4,3-a]pyridin-3-yl)methyl)-1H-1,2,3-triazol-4-yl)benzyl)-1-(1-(naphthalen-1-yl)ethyl)piperidine-4-carboxamide], the “Inhibitory effect on OTUB1” value (OTUB1) is reported as “no significant inhibitory effects”, the “Antiviral activity against OC43” value (OC43) is reported as “robust antiviral activity” and the “Expression levels of ACE2” value [1] is reported as “did not affect”. The “Inhibitory effect on USP7” value (USP7) was “no significant inhibitory effects”, the “Metabolic stability in mouse microsomes” value [2] was “markedly improved metabolic stability compared to 2” and the “Inhibitory effect on USP14” value (USP14) was “no significant inhibitory effects”. The “Inhibitory effect on USP8” value (USP8) was “no significant inhibitory effects”, the “Inhibitory effect on UCHL1” value (UCHL1) was “no significant inhibitory effects” and the “Inhibitory effect on OTULIN” value (OTULIN) was “no significant inhibitory effects”. The IC50 (SARS-CoV-2 Nsp3^179−1329) was 28 nM, the “Weight loss in infected mice” value (SARS-CoV-2 [3]; 10 mpk) was “significantly slowed the weight loss” and the “SARS-CoV-2 viral loads in the lungs” value (SARS-CoV-2 [3]; 10 mpk) was “effectively reduced viral loads in the lungs”. For the same compound, the “Dimerization of Nsp3 protein” value (Nsp3179-1329 proteins) was “could induce dimerization of Nsp3 protein”, the “Phosphorylation levels of RIPK1 Ser166 following viral infection” value [4] was “did not affect” and the “Antiviral activity against 229E” value (229E) was “robust antiviral activity”.

With `[2H]c1c([2H])c([C@]2([2H])CCCN2C(=O)C(C)(C)Oc2ccc3cn[nH]c3c2)c([2H])c([2H])c1C([2H])([2H])[2H]` [QY1892, (S)-2-((1H-Indazol-6-yl)oxy)-2-methyl-1-(2-(4-(methyl-d3)phenyl-2,3,5,6-d4)pyrrolidin-1-yl-2-d)propan-1-one] the “Expression levels of ACE2” value [1] was “significantly reduced”, the Brain distribution post-administration [5] was “significant brain distribution” and the “Weight loss in infected mice” value (SARS-CoV-2 [3]; 5 mpk) was “significantly slowed the weight loss”. The “SARS-CoV-2 viral loads in the lungs” value (SARS-CoV-2 [3]; 5 mpk) was “effectively reduced viral loads in the lungs”, the “Viral replication in mouse airway organoids” value (SARS-CoV-2 [6]) was “effectively suppressed the viral replication” and the “Phosphorylation levels of RIPK1 Ser166 following viral infection” value [4] was “significantly reduced”. For the same compound, the “Cytokine secretion from the organoids upon viral infection” value (cytokine secretion) was “significantly more effective than SHY1643”, the “Kinase selectivity across the kinome” value [7] was “no significant off-target activity observed across the kinome” and the “Effects against SARS-CoV-2 in ACE2-HeLa cells” value (SARS-CoV-2 [8]) was “neither QY1892 nor DNL758 exhibited detectable effects”.

In the case of `CN1C(=O)[C@@H](NC(=O)c2nnc(Cc3ccccc3)[nH]2)COc2cccnc21` [DNL758, reference compound], the “Effects against SARS-CoV-2 in ACE2-HeLa cells” value (SARS-CoV-2 [8]) is reported as “neither QY1892 nor DNL758 exhibited detectable effects”.
